Measurements taken from ChEMBL document CHEMBL4689842, “EUbOPEN Chemogenomics Library wave 1” (2021).

How the values were obtained:
HEK-293T = test: Incucyte cell viability with HEK293T; format: toxicity, cell-based; details: human, 10 µM, compound concentration 10 uM; further: filed as whole numbers so only -1 and 0 and 1 occur
U2OS = test: Multiplex assay against U2OS; format: toxicity, cell-based; details: human
In short: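 Cells stained live at seeding with Hoechst33342, BioTracker Green Microtubule Cytoskeleton Dye, MitoTracker Red and Annexin V Alexa Fluor 680 were imaged on a CQ1 microscope at 37°C and 5% CO2 after compound addition. Their classification by CellPathfinder machine-learning gating ran from Hoechst high-intensity objects versus normal cells, to healthy, pyknosed or fragmented nuclei among normal cells, to mitotic or apoptotic among pyknosed cells. Tubulin, mitochondrial-mass and membrane-permeability phenotypes are per cents of healthy-nucleus cells.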

[1] = 12 h, 1 µM, compound concentration 1 uM, replicate 1
[2] = 12 h, 1 µM, compound concentration 1 uM, replicate 2
[3] = 12 h, 10 µM, compound concentration 10 uM, replicate 1
[4] = 12 h, 10 µM, compound concentration 10 uM, replicate 2
[5] = 24 h, 1 µM, compound concentration 1 uM, replicate 1
[6] = 24 h, 1 µM, compound concentration 1 uM, replicate 2
[7] = 24 h, 10 µM, compound concentration 10 uM, replicate 1
[8] = 24 h, 10 µM, compound concentration 10 uM, replicate 2
[9] = 48 h, 1 µM, compound concentration 1 uM, replicate 1
[10] = 48 h, 1 µM, compound concentration 1 uM, replicate 2
[11] = 48 h, 10 µM, compound concentration 10 uM, replicate 1
[12] = 48 h, 10 µM, compound concentration 10 uM, replicate 2

CCCCN(CC)c1nc(C)nc2c1c(C)cn2-c1c(C)cc(C)cc1C.Cl
Growth Rate (HEK-293T; 0 h, replicate number 1, timepoint 0 hours): 0 | Growth Rate (HEK-293T; 6 h, replicate number 1, timepoint 6 hours): 0 | Growth Rate (HEK-293T; 12 h, replicate number 1, timepoint 12 hours): 0 | Growth Rate (HEK-293T; 18 h, replicate number 1, timepoint 18 hours): 0 | Growth Rate (HEK-293T; 24 h, replicate number 1, timepoint 24 hours): 0 | Population Apoptotic (%) (U2OS; [1]): 33% | Population Healthy Nuclei (%) (U2OS; [1]): 76% | Population Hoechst High Intensity Objects (%) (U2OS; [1]): 8% | Population Membrane Permeable-Phenotype (%) (U2OS; [1]): 3% | Population Mitochondria Different-Phenotype (%) (U2OS; [1]): 7% | Population Mitotic Cells (%) (U2OS; [1]): 66% | Population Normal (%) (U2OS; [1]): 91% | Population Tubulin-Different-Phenotype (%) (U2OS; [1]): 6% | Total Cell Count (U2OS; [1]): 135 | Population Apoptotic (%) (U2OS; [2]): 55% | Population Fragmented Nuclei (%) (U2OS; [2]): 13% | Population Healthy Nuclei (%) (U2OS; [2]): 77% | Population Hoechst High Intensity Objects (%) (U2OS; [2]): 3% | Population Membrane Permeable-Phenotype (%) (U2OS; [2]): 5% | Population Mitochondria Different-Phenotype (%) (U2OS; [2]): 8% | Population Mitotic Cells (%) (U2OS; [2]): 44% | Population Normal (%) (U2OS; [2]): 96% | Population Pyknosed Nuclei (%) (U2OS; [2]): 9% | Population Tubulin-Different-Phenotype (%) (U2OS; [2]): 14% | Total Cell Count (U2OS; [2]): 95 | Population Apoptotic (%) (U2OS; [3]): 65% | Population Fragmented Nuclei (%) (U2OS; [3]): 17% | Population Healthy Nuclei (%) (U2OS; [3]): 67% | Population Hoechst High Intensity Objects (%) (U2OS; [3]): 7% | Population Membrane Permeable-Phenotype (%) (U2OS; [3]): 2% | Population Mitochondria Different-Phenotype (%) (U2OS; [3]): 51% | Population Mitotic Cells (%) (U2OS; [3]): 35% | Population Normal (%) (U2OS; [3]): 92% | Population Pyknosed Nuclei (%) (U2OS; [3]): 14% | Population Tubulin-Different-Phenotype (%) (U2OS; [3]): 37% | Total Cell Count (U2OS; [3]): 145 | Population Apoptotic (%) (U2OS; [4]): 20% | Population Fragmented Nuclei (%) (U2OS; [4]): 9% | Population Healthy Nuclei (%) (U2OS; [4]): 83% | Population Hoechst High Intensity Objects (%) (U2OS; [4]): 6% | Population Membrane Permeable-Phenotype (%) (U2OS; [4]): 4% | Population Mitochondria Different-Phenotype (%) (U2OS; [4]): 55% | Population Mitotic Cells (%) (U2OS; [4]): 80% | Population Normal (%) (U2OS; [4]): 93% | Population Pyknosed Nuclei (%) (U2OS; [4]): 6% | Population Tubulin-Different-Phenotype (%) (U2OS; [4]): 19% | Total Cell Count (U2OS; [4]): 78 | Population Apoptotic (%) (U2OS; [5]): 27% | Population Fragmented Nuclei (%) (U2OS; [5]): 7% | Population Healthy Nuclei (%) (U2OS; [5]): 85% | Population Mitochondria Different-Phenotype (%) (U2OS; [5]): 8% | Population Mitotic Cells (%) (U2OS; [5]): 72% | Population Pyknosed Nuclei (%) (U2OS; [5]): 7% | Population Tubulin-Different-Phenotype (%) (U2OS; [5]): 9% | Total Cell Count (U2OS; [5]): 162 | Population Apoptotic (%) (U2OS; [6]): 29% | Population Fragmented Nuclei (%) (U2OS; [6]): 13% | Population Healthy Nuclei (%) (U2OS; [6]): 70% | Population Hoechst High Intensity Objects (%) (U2OS; [6]): 5% | Population Membrane Permeable-Phenotype (%) (U2OS; [6]): 3% | Population Mitochondria Different-Phenotype (%) (U2OS; [6]): 6% | Population Mitotic Cells (%) (U2OS; [6]): 70% | Population Normal (%) (U2OS; [6]): 94% | Population Pyknosed Nuclei (%) (U2OS; [6]): 15% | Population Tubulin-Different-Phenotype (%) (U2OS; [6]): 7% | Total Cell Count (U2OS; [6]): 116 | Population Apoptotic (%) (U2OS; [7]): 68% | Population Fragmented Nuclei (%) (U2OS; [7]): 19% | Population Healthy Nuclei (%) (U2OS; [7]): 62% | Population Hoechst High Intensity Objects (%) (U2OS; [7]): 5% | Population Membrane Permeable-Phenotype (%) (U2OS; [7]): 2% | Population Mitochondria Different-Phenotype (%) (U2OS; [7]): 48% | Population Mitotic Cells (%) (U2OS; [7]): 32% | Population Normal (%) (U2OS; [7]): 94% | Population Pyknosed Nuclei (%) (U2OS; [7]): 17% | Population Tubulin-Different-Phenotype (%) (U2OS; [7]): 26% | Total Cell Count (U2OS; [7]): 152 | Population Apoptotic (%) (U2OS; [8]): 25% | Population Fragmented Nuclei (%) (U2OS; [8]): 8% | Population Healthy Nuclei (%) (U2OS; [8]): 80% | Population Hoechst High Intensity Objects (%) (U2OS; [8]): 4% | Population Membrane Permeable-Phenotype (%) (U2OS; [8]): 3% | Population Mitochondria Different-Phenotype (%) (U2OS; [8]): 54% | Population Mitotic Cells (%) (U2OS; [8]): 75% | Population Normal (%) (U2OS; [8]): 95% | Population Pyknosed Nuclei (%) (U2OS; [8]): 11% | Population Tubulin-Different-Phenotype (%) (U2OS; [8]): 21% | Total Cell Count (U2OS; [8]): 74 | Population Apoptotic (%) (U2OS; [9]): 27% | Population Fragmented Nuclei (%) (U2OS; [9]): 5% | Population Healthy Nuclei (%) (U2OS; [9]): 86% | Population Hoechst High Intensity Objects (%) (U2OS; [9]): 3% | Population Membrane Permeable-Phenotype (%) (U2OS; [9]): 0% | Population Mitochondria Different-Phenotype (%) (U2OS; [9]): 10% | Population Mitotic Cells (%) (U2OS; [9]): 72% | Population Normal (%) (U2OS; [9]): 96% | Population Pyknosed Nuclei (%) (U2OS; [9]): 7% | Population Tubulin-Different-Phenotype (%) (U2OS; [9]): 7% | Total Cell Count (U2OS; [9]): 253 | Population Apoptotic (%) (U2OS; [10]): 28% | Population Fragmented Nuclei (%) (U2OS; [10]): 8% | Population Healthy Nuclei (%) (U2OS; [10]): 82% | Population Hoechst High Intensity Objects (%) (U2OS; [10]): 1% | Population Membrane Permeable-Phenotype (%) (U2OS; [10]): 8% | Population Mitochondria Different-Phenotype (%) (U2OS; [10]): 14% | Population Mitotic Cells (%) (U2OS; [10]): 71% | Population Normal (%) (U2OS; [10]): 98% | Population Pyknosed Nuclei (%) (U2OS; [10]): 8% | Population Tubulin-Different-Phenotype (%) (U2OS; [10]): 13% | Total Cell Count (U2OS; [10]): 170 | Population Apoptotic (%) (U2OS; [11]): 39% | Population Fragmented Nuclei (%) (U2OS; [11]): 18% | Population Healthy Nuclei (%) (U2OS; [11]): 68% | Population Hoechst High Intensity Objects (%) (U2OS; [11]): 6% | Population Membrane Permeable-Phenotype (%) (U2OS; [11]): 4% | Population Mitochondria Different-Phenotype (%) (U2OS; [11]): 30% | Population Mitotic Cells (%) (U2OS; [11]): 60% | Population Normal (%) (U2OS; [11]): 93% | Population Pyknosed Nuclei (%) (U2OS; [11]): 12% | Population Tubulin-Different-Phenotype (%) (U2OS; [11]): 26% | Total Cell Count (U2OS; [11]): 192 | Population Apoptotic (%) (U2OS; [12]): 38% | Population Fragmented Nuclei (%) (U2OS; [12]): 9% | Population Healthy Nuclei (%) (U2OS; [12]): 71% | Population Hoechst High Intensity Objects (%) (U2OS; [12]): 5% | Population Membrane Permeable-Phenotype (%) (U2OS; [12]): 6% | Population Mitochondria Different-Phenotype (%) (U2OS; [12]): 38% | Population Mitotic Cells (%) (U2OS; [12]): 61% | Population Normal (%) (U2OS; [12]): 94% | Population Pyknosed Nuclei (%) (U2OS; [12]): 18% | Population Tubulin-Different-Phenotype (%) (U2OS; [12]): 12% | Total Cell Count (U2OS; [12]): 119
